Sampled rows, rich in hits. Any-hit rate of the full collection: about 3%.
MC4R antagonist – human MC4R antagonism in cAMP assay | P32245 | MC4R-expressing cells, MTII-stimulated cAMP, LANCE TR-FRET | inhibition, % at 6.5 µM | 0.48% of 360,000 active;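 active = inhibition above its plate's cutoff, the mean of tested wells on that plate plus 3 SD, cut at about 29% in these data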;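 note: 0% = Melanotan II alone and 100% = Melanotan II plus saturating MCL0020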
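Assay system: U2OS cells stably expressing human melanocortin 4 receptor (MC4R) / Dosing: 6.5 µM / Timing: compound 30 min, challenge 1 h, detection 1 h / Measured by: Eu-cAMP/anti-cAMP TR-FRET, emission 671 nm / Replicates: singlicate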
MC4R barr agon – activates human MC4R beta-arrestin recruitment. U2OS MC4R beta-arrestin complementation, luminescence; percent of melanotan II response, DMSO zero. activation, % at 8.9 µM. 0.98% of 360,000 active. AID 540308;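 active = activation above a per-plate cutoff, the mean activation of sample wells on that plate plus 3 SD, cut at about 8% in these data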
PfGluPho inh – PfG6PD (Plasmodium falciparum) enzyme inhibition | PfGluPho enzyme, NADPH resazurin-diaphorase fluorescence | inhibition, % at 20 µM | 0.78% of 350,000 active | AID 504690;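 active = inhibition reaching at least a set limit at 20 µM in the primary screen, cut at about 59% in these data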;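 note: 0% = DMSO wells with substrate and 100% = DMSO wells lacking glucose-6-phosphate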
ABHD5 PLIN5 PPI – blocks binding of human ABHD5 to perilipin-5; 0.78% of 360,000 active; Split G. princeps luciferase complementation, luminescence, 4 h; AID 602281; Q00G26+Q8WTS1; inhibition, % at 4 µM;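 active = inhibition above the mean inhibition across every tested compound plus 3 SD, cut at about 22% in these data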;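 note: 0% = DMSO only wells and the 100% control is not disclosed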
Target sequence (Q00G26 whole entry, looked up): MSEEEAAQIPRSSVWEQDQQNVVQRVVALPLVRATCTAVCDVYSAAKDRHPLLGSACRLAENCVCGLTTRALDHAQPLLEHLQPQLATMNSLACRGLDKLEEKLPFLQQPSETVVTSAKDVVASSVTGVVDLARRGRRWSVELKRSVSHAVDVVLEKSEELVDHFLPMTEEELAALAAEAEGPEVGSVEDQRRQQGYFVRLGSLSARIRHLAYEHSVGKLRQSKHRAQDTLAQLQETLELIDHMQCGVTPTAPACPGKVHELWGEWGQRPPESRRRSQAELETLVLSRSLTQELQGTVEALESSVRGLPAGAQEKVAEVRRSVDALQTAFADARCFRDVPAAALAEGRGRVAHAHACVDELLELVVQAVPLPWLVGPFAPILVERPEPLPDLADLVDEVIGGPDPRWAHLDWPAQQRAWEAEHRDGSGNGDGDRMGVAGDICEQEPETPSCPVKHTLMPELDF
Target sequence (Q8WTS1 whole entry, looked up): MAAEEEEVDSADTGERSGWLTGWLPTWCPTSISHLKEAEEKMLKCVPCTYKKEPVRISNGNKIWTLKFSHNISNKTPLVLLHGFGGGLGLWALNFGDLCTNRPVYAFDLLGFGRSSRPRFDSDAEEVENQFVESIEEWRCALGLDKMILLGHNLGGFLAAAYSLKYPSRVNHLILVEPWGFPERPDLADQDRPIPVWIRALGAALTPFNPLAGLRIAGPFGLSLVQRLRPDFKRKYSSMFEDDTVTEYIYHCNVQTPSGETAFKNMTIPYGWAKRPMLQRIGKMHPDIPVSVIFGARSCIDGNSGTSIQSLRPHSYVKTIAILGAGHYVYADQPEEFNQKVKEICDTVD
B2AR ag – human beta-2 adrenergic receptor agonism by FAP | 0.43% of 340,000 active | response, % (test concentration not listed) | P07550 | Am2.2-beta2AR cells, FAP receptor internalization, flow cytometry;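 active = response above a set limit, near 3 SD of response in nonfluorescent compounds, cut at about 42% in these data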
MC4R barr conf – human MC4R beta-arrestin agonism confirmation | U2OS MC4R beta-arrestin recruitment, luminescence; scaled DMSO 0%, Melanotan II 100% | shares compounds with MC4R barr agon | AID 602192 | 31% of 2,400 active | activation, % at 8.9 µM;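 active = mean activation across replicates above the hit cutoff set in the earlier primary screen, cut at about 8% in these data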
MOR-DOR barr ag – OPRM1-OPRD1 heterodimer agonism counter-screen. shares compounds with MC4R barr agon. U2OS PathHunter beta-arrestin, beta-gal luminescence; percent of deltorphin B response, DMSO zero. activation, % at 9.2 µM. 5.8% of 2,400 active. AID 602194;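 active = mean activation across replicates exceeds the hit threshold derived in the earlier primary screen, cut at about 18% in these data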;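 note: 100% = deltorphin B at 0.9 µM final and 0% = DMSO alone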
Starred values were filed as active, the others as inactive; . = no result given.

SMILES	MC4R antagonist	MC4R barr agon	PfGluPho inh	ABHD5 PLIN5 PPI	B2AR ag	MC4R barr conf	MOR-DOR barr ag
O=C1Nc2ccccc2/C1=C/c1cnc(-c2ccccc2)[nH]1	-4	20*	8	2	-11	25*	4
COc1ccc(CCNC(=O)[C@@H](NC(=O)N2CC(=O)Nc3ccccc32)C(C)C)cc1OC	10	-2	0	3	0	.	.
CCOC(=O)C1=C(C)NC2=C(C(=O)C(C(=O)OCC)C(c3ccccc3OC)C2)C1c1ccccn1 (configuration not stated)	10	-1	2	8	7	.	.
COc1c(C(=O)Nc2ccc3[nH]c(=O)[nH]c3c2)cc2ccccc2c1Br	7	12*	-14	-5	-6	5	17
O=C(CCN1C(=O)/C(=C/c2ccc(Cl)cc2)SC1=S)Nc1cccnc1	-1	-3	-8	-3	4	.	.
Cc1cccc(Cn2cnc3c(sc4nc(C)cc(C)c43)c2=O)c1	2	0	5	-3	3	.	.
CCCCN1CCN=C1Nc1ccccc1	3	-2	1	0	2	.	.
CCSc1nnc(-c2ccc(Cl)cc2)c2ccccc12	2	19*	6	-4	-13	-2	3
Cn1c(CCCOc2ccc(Cl)cc2Cl)nnc1SCC(=O)Nc1cccc(F)c1	-2	19*	3	0	-15	9.8*	10
COc1ccc(CCNCC(C)c2ccccc2)cc1 (configuration not stated)	14	0	4	8	-5	.	.
COc1ccc(N2CC(C(=O)N3CCN(c4ccccc4F)CC3)CC2=O)cc1 (configuration not stated)	-2	3	-4	-5	12	.	.
COc1ccc(CN2C(=O)CCC2(C)c2nnnn2-c2ccc3c(c2)OCCO3)cc1 (configuration not stated)	.	.	.	1	.	.	.
CCOc1ccc(NC(=O)/C=C/c2ccccc2)c([N+](=O)[O-])c1	-9	13*	-1	5	-6	3	9
Cc1ccccc1/C=N/n1c(-c2cc(-c3ccccc3)n[nH]2)n[nH]c1=S	23	13*	32	0	2	4	5
COc1cccc(NC(=O)C2(C)CCN2C(=O)CC2CC2)c1 (configuration not stated)	12	-1	.	2	.	.	.
O=C1CN(S(=O)(=O)c2ccc(Br)cc2)c2ccccc2N1	7	1	12	-4	-6	.	.
CCC(Sc1nc(N)cc(=O)[nH]1)C(=O)Nc1cc(C)on1 (configuration not stated)	4	2	-14	-6	7	.	.
COc1ccccc1CCNC(=O)C1CCN(c2nnc(C)c3c(C)n(-c4ccc(C)cc4)nc23)CC1	13	10*	13	11	31	3	3
CCSc1nnc(NC(=O)C2CC2c2ccccc2)s1 (configuration not stated)	-5	15*	1	1	3	6	7
CCOc1ccc(-c2nnn(CC(=O)Nc3cc(OC)cc(OC)c3)n2)cc1OCC	-2	11*	-11	1	-1	4	7
O=c1[nH]c(-c2ccc(-c3cccc(Cl)c3)o2)nc2ccccc12	-3	13*	4	6	0	-2	2
FC(F)(F)c1cccc(NC(=S)NC(c2ccccc2)c2ccccc2)c1	10	10*	-3	-15	7	6	10
COC(=O)c1ccccc1S(=O)(=O)N(Cc1ccco1)Cc1cc2cc(OC)ccc2[nH]c1=O	16	0	5	18	6	.	.
O=C(NC(=S)N1CCCCC1)c1csc([N+](=O)[O-])c1	-2	2	16	5	-1	.	.
O=C(CC(=O)Nc1cc(Cl)ccc1Cl)Nc1cc(Cl)ccc1Cl	9	15*	5	-3	2	4	5
SMILES	MC4R antagonist	MC4R barr agon	PfGluPho inh	ABHD5 PLIN5 PPI	B2AR ag	MC4R barr conf	MOR-DOR barr ag
O=C(Nc1nc(-c2ccc(F)c(F)c2)cs1)Nc1ccc(F)cc1F	-1	10*	-8	-4	0	7	4
O=C(CN(c1ccc(Br)cc1)S(=O)(=O)c1ccc(Cl)c([N+](=O)[O-])c1)NCC1CCCO1 (configuration not stated)	26	-3	4	0	23	.	.
N#Cc1sc2nc(-c3cccs3)cc(-c3ccc(F)cc3)c2c1N	26	35*	5	-7	10	19*	6
COc1ccc(C(=O)CSc2nnc(-c3cc(C)cc(C)c3)o2)cc1	10	9.8*	-6	-1	-1	8	6
CCOC(=O)Cc1csc(NC(=O)c2sc3nc4ccc(C)cc4cc3c2N)n1	-5	19*	8	4	10	2	4
Cc1ccc2c(c1)c1c(n2CC(O)Cn2c(C)nc3ccccc32)CCCC1 (configuration not stated)	-2	9.6*	2	6	18	4	8
COc1cc(-c2cc(NC(C)=O)c3ncc(-c4cc(OC)c(OC)c(OC)c4)n3c2)cc(OC)c1OC	-33	9.6*	.	8	.	9.3*	2
Cc1ccc(NC(=O)c2ccc(Cl)cc2[N+](=O)[O-])nc1	-17	-3	25	-6	-13	.	.
COc1ccc2c(c1)CCc1c(C(=O)Nc3ccn(Cc4ccc(C)cc4)n3)noc1-2	-13	30*	-3	2	-3	37*	8
Cc1cc(C)n2nc(SCC(=O)N3CC(C)CC(C)C3)nc2n1 (configuration not stated)	-6	-1	-32	3	-4	.	.
N#Cc1c(NC(=O)CSc2nnc(-c3ccccc3)o2)sc2c1CCCC2	4	23*	-21	2	7	4	2
Cc1cc(C)cc(NC(=S)N2CCN(c3ncccn3)CC2)c1	4	-1	-5	4	-2	.	.
COc1ccc(N2CCN(c3cc(C)c4ccccc4n3)CC2)cc1	-2	16*	16	0	3	0	4
CC(C)c1ccc(/C=C/C(=O)Nc2nc3ccc([N+](=O)[O-])cc3s2)cc1	2	22*	-1	3	7	5	4
CCOc1ccc2oc(C(=O)O)c(C)c2c1	9	-2	-5	-3	3	.	.
O=c1cc(-c2ccccc2)[nH]c2ccccc12	-14	-3	6	4	27	.	.
CN(CCc1ccccc1)C(=O)c1cccc(NC(=O)Cc2cccc(NC(=O)C3CCCN(C(=O)c4ccccc4)C3)c2)c1 (configuration not stated)	5	-2	-2	0	1	.	.
CN(C)S(=O)(=O)c1ccc2[nH]cc(/C=C/c3nc4ccccc4c(=O)n3-c3ccccc3)c2c1	1	13*	5	-1	15	9.2*	5
CC(C)(CNC(=O)CCC1CCCC1)CNC(=O)CCC1CCCC1	-4	0	8	-1	-8	.	.
Cc1cc(C)c2nc(-n3nc(C)cc3N)cc(C)c2c1	-8	15*	26	-1	-10	2	3

Assay outcomes (PubChem BioAssay)
